Only some compounds are listed: those with a hit (about 3.6% of all), similar ones and a draw of the others.
SKKanGAS inh: inhibitors of SKKanGAS S. pyogenes growth in kanamycin (SK-promoter or general growth effect) | BacTiter-Glo, 6 h | inhibition, % at 7.5 µM | hit rate 1.3% among 300,000 | AID 1662;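 active = mean replicate score, as percent of positive control median, at least 50; inconclusive = mean below 50 but one replicate at or above 50; inactive = mean and every replicate below 50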;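 note: strain carries kanamycin resistance gene driven by streptokinase promoter and grows in 40 µg/ml kanamycin; loss of luminescence reflects streptokinase promoter inhibition or plain growth inhibition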
PfHsp90 set2: growth inhibition of yeast expressing Plasmodium Hsp90; inhibition, % at 9.4 µM; hit rate 0.32% among 310,000; S. cerevisiae expressing PfHsp90, BacTiter-Glo ATP, 48 h; yeast lacking PDR1 and PDR3 efflux regulators;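 active = every replicate shows inhibition above about 80%, whatever the replicate mean, limit read from the data; inconclusive = mean inhibition reaches the set limit but some replicate falls short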
HIF act: HIF pathway transcriptional activation; U2OS HRE-luciferase reporter, luminescence; normalized: DMSO 0%, desferrioxamine 100%; activation, % at 7.5 µM (by protocol); hit rate 0.32% among 300,000;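 active = mean activation of at least 10% of the iron chelator positive control signal, with at least half of replicates also reaching 10%; inconclusive = mean and replicate majority disagree about reaching 10%; inactive = mean and most replicates under 10%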
Beta cell apopt: blocks beta cell apoptosis. INS-1E cytokine-induced death, ATP luminescence, 48 h; percent of positive-control rescue, neutral wells zero. protection from apoptosis, % (concentration not given with the values). hit rate 0.8% among 300,000. AID 435005;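 active = Every replicate reaches about 75%, or at least half do and their mean reaches it too, limit read from the data; inconclusive = At least half of replicates reach the limit but their mean does not; inactive = Under half of replicates reach the limit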;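 note: higher means more ATP so stronger rescue from cytokine killing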
CSC inhib: blocks cancer stem cells. cancer stem cell-like cells viability, luminescence. inhibition, % at 7.5 µM. hit rate 1.1% among 300,000. AID 2717; in the data active = inhibition above about 75%; inconclusive = no clear call, values can overlap the other calls; tested in HMLE shEcad cells
T cruzi repl: blocks replication of Trypanosoma cruzi | hit rate 1.4% among 300,000 | inhibition, % (concentration not given with the values) | T. cruzi beta-gal in NIH3T3, luminescence, 90 h;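 active = mean inhibition across valid replicates above about 55%, limit read from the data; inconclusive = mean below that limit but half or more replicates reach it; inactive = mean below it, under half of replicates reach it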;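 note: signal also drops with host cell toxicity which is not excluded here; higher percent means less beta-gal luminescence so fewer parasites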
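compound dosing = single 50 nL compound addition per well in DMSO | material = NIH/3T3 host cells with β-galactosidase reporter T. cruzi | input = 5,000 host fibroblasts per well | timing = ≥90 h infection period, 3 h prior cell attachment | read-out basis = percent inhibition of parasite-derived β-gal signal | detection = GalScreen β-gal luminescence, detergent lysis, 60 min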
Of the large screens only hits and unclear results are named; the others gave an inactive call.

Cc1ccc2sc(N(CCCN(C)C)C(=O)c3ccc(S(=O)(=O)N(C)Cc4ccccc4)cc3)nc2c1C	T cruzi repl 60 (no result: Beta cell apopt)
CN(Cc1ccccc1)C(=O)c1cccc(NC(=O)Cc2cccc(NC(=O)C3CCN(C(=O)c4ccccc4)CC3)c2)c1	none (no result: SKKanGAS inh, HIF act, Beta cell apopt, CSC inhib, T cruzi repl)
NC(=S)N/N=C/c1ccccc1OCCSc1ccc(Cl)cc1	T cruzi repl 57
Cc1cc(NC(=O)CC2CCCC2)n(-c2nc3ccccc3[nH]2)n1	SKKanGAS inh 51
COc1ccccc1N1CCN(CCCCOc2ccc(C)cc2C)CC1	none
O=C(Nc1ncc(S(=O)(=O)c2ccc([N+](=O)[O-])cc2)s1)c1cccc2ccccc12	CSC inhib 112.1, T cruzi repl 57.8
O=C(Nc1ccccc1N1CCN(C(=O)c2ccc(Cl)cc2)CC1)c1ccc([N+](=O)[O-])o1	SKKanGAS inh 78.6, T cruzi repl 62.0
Cc1c(C(=O)NCc2ccccn2)sc2nc(-c3ccccc3)cn12	none
Cc1ccccc1Nc1c(-c2ccccn2)nc2c(C)cccn12	SKKanGAS inh 81, Beta cell apopt 96
CC1(C)Oc2ccc3ccc(=O)oc3c2/C(=C/NNC(N)=O)C1=O	none
O=C(CCNC(=O)c1ccco1)Nc1ccccc1N1CCOCC1	none
CC(C)[C@H](NC(=O)OCc1ccccc1)C(=O)OCC(=O)N1CCCCC1	none (no result: SKKanGAS inh, HIF act, Beta cell apopt, CSC inhib, T cruzi repl)
O=C(Nc1cc(Sc2ccccn2)cc([N+](=O)[O-])c1)c1cccc(F)c1	Beta cell apopt 84
COCCOc1cc(NC(=O)c2sccc2Oc2ccc([N+](=O)[O-])cc2F)c(Cl)cc1Cl	none (no result: PfHsp90 set2, Beta cell apopt)
CCn1c(O)c(N=NC(=O)CNc2cccc(C)c2)c2ccccc21	none
CCNc1nc(NCC)nc(N/N=C/c2ccc([N+](=O)[O-])o2)n1	none
CCN(c1ccccc1)S(=O)(=O)c1ccc(Cl)c(NC(=O)CN2CCCCCC2)c1	Beta cell apopt 104, CSC inhib inconclusive, T cruzi repl 60
CC1CC(C)CN(C(=O)c2cc3cc(Br)cc(Br)c3o2)C1 (centres undefined)	CSC inhib 88.7
Cc1ccc2nc(N(CCN(C)C)C(=O)c3ccc4c(c3)OCCO4)sc2c1	T cruzi repl 72
CC1(c2ccc(Cl)cc2)NC(=O)N(CC(=O)N2CCc3ccccc32)C1=O (centres undefined)	none (no result: SKKanGAS inh, PfHsp90 set2, HIF act, T cruzi repl)
COc1ccc2nc(Nc3nc(CSc4nc5ccccc5[nH]4)cc(=O)[nH]3)nc(C)c2c1	Beta cell apopt 77
Fc1ccccc1CNc1cc(Cl)cc(Cl)c1	SKKanGAS inh 72.7
CCOC(=O)c1sc(-c2ccc(F)cc2)cc1NC(=O)Nc1ccccc1OC	none
C(=N\Nc1nc2ccccc2s1)/c1cccs1	none
COC(=O)C1=C(C)N(Cc2ccccc2)C(=NCc2ccccc2)N[C@H]1c1ccccc1	none (no result: SKKanGAS inh, HIF act, T cruzi repl)
COc1cc2c(cc1OC)-c1c(OC)c(OC)cc3ccnc(c13)C2=O	Beta cell apopt 112.3
Cc1c(Cl)cccc1NC(=O)COC(=O)c1c2c(nc3ccccc13)CCN(Cc1ccccc1)C2	T cruzi repl 67.6
CCN(CC)CCN(C(=O)c1ccc(S(=O)(=O)N(C)C2CCCCC2)cc1)c1nc2ccc(OC)cc2s1	T cruzi repl 65
Cc1cccc(Nc2n[nH]c(C)c2[N+](=O)[O-])c1	none
Fc1ccccc1OCCCCN1CCCCC1	none
O=C(NCc1ccc(F)cc1)C(=O)Nc1nc(C23CC4CC(CC(C4)C2)C3)cs1	SKKanGAS inh 109.0, CSC inhib 75.1
COc1ccc(CN2CCCC(CNC(=O)c3ccc(F)cc3)C2)c(C)c1C (centres undefined)	T cruzi repl 70.6
N#C/C(=C(/O)c1ccc([N+](=O)[O-])s1)c1nc2ccccc2[nH]1	T cruzi repl 54.7
N#CC(c1cccc(Cl)c1)c1ccc2c(C(F)(F)F)cc(C(F)(F)F)nc2n1 (centres undefined)	SKKanGAS inh 95.0, Beta cell apopt 114.1, CSC inhib 107.1
O=C(Nc1ccccc1)Nc1cccc2nsnc12	HIF act 11 (no result: PfHsp90 set2)
CC(=O)Nc1sc(-c2ccc(Cl)cc2)nc1-c1ccccc1	none
Cc1ccc(C(=O)NC(=S)NNC(=O)c2cccc([N+](=O)[O-])c2)cc1	SKKanGAS inh 74.0
CN(C)c1ccc(/C=C/c2ccc3ccccc3n2)cc1	SKKanGAS inh 75, Beta cell apopt 76, CSC inhib 84
COc1ccc(Cl)cc1NC(=O)CN1CCCC1	none
Cc1nnc(SCC(=O)NCC2COc3ccccc3O2)s1 (centres undefined)	none (no result: SKKanGAS inh, HIF act, CSC inhib, T cruzi repl)
COC1=C(Nc2ccc(O)cc2)C(=O)c2ccccc2C1=O	none
CCCC(=O)NC1=C(Cl)C(=O)c2ccccc2C1=O	PfHsp90 set2 146 (no result: SKKanGAS inh, HIF act, Beta cell apopt, CSC inhib, T cruzi repl)
O=C(NCCC1CCCCN1S(=O)(=O)c1ccccc1)C(=O)NCc1ccc(F)cc1 (centres undefined)	none (no result: PfHsp90 set2, Beta cell apopt)
Nc1nc(SCc2ccc(Br)cc2)c2ncn(C3OC(CO)C(O)C3O)c2n1 (centres undefined)	none (no result: SKKanGAS inh, HIF act, Beta cell apopt, CSC inhib, T cruzi repl)
CCOc1ccc(CN2CCN(Cc3cnc(-c4ccccc4)s3)CC2CCO)cc1 (centres undefined)	T cruzi repl 56 (no result: PfHsp90 set2)
CC(C)(C)OC(=O)N1CCC(C(=O)Nc2ccc(C(=O)NCc3ccccc3)cc2)CC1	none (no result: SKKanGAS inh, HIF act, Beta cell apopt, CSC inhib, T cruzi repl)
Cc1ccc2[nH]c3c(=O)n(CC(=O)NCCCN(C)Cc4ccccc4)ncc3c2c1	HIF act 66.3
COc1ccc(OC)c(C2=Nn3c(nnc3-c3cc(C)[nH]n3)SC2)c1	HIF act 58
CCN(Cc1ccccc1)S(=O)(=O)c1ccc(C(=O)Nc2nnc(C3CC3)o2)cc1	SKKanGAS inh 98
Cc1ccc(N2C(=O)c3ccccc3NC2C(C)Cc2ccc3c(c2)OCO3)cc1 (centres undefined)	T cruzi repl 55
Cc1noc(C)c1C(=O)N(CC(=O)Nc1ccccc1Br)Cc1ccco1	none (no result: SKKanGAS inh, HIF act, CSC inhib, T cruzi repl)
O=C(CSc1ccccc1Cl)N1CCOCC1	none
COc1ccc(OC)c(CN2CCN(C(=O)CNC(=O)c3ccc(C(C)(C)C)cc3)CC2)c1	none (no result: SKKanGAS inh, HIF act, T cruzi repl)
Cc1cc(C)cc(Oc2cc(NC(=O)c3cn(C)nc3C)cc([N+](=O)[O-])c2)c1	Beta cell apopt 104.2 (no result: CSC inhib)
CCOc1cc(CO)cc(Br)c1OCC(=O)Nc1ccccc1C	none (no result: PfHsp90 set2)
Cc1nn(C(C)C(=O)N2CCCC2)c(=O)c2nn(-c3ccccc3)c(C)c12 (centres undefined)	T cruzi repl 56
COc1ccc(-c2nn(-c3ccccc3)cc2CNC(=O)c2cccc([N+](=O)[O-])c2)cc1	T cruzi repl 66.4
Cc1cccc(CSc2nc(N)c(C#N)c(-c3cccs3)c2C#N)c1	SKKanGAS inh 58.7, T cruzi repl 68.2
C=CCn1c(=O)c(C(=O)NCCc2ccccc2)c(O)c2ccccc21	CSC inhib 116
O=C1N/C(=N\c2ccccn2)SC1Cc1ccc(Cl)cc1 (centres undefined)	SKKanGAS inh 50.1

Screening data: PubChem BioAssay, Broad Institute
